Experiments:
K562 [1] = test: Compound was tested for its effect on ADP ribonucleotide levels of K562 cell at 100 uM concentration; assay type: functional, Homo sapiens
How it was run: (§1)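 K562 cells (1×10^7) were treated with saline or agent for 2 h at 37 °C, harvested by centrifugation and washed with cold saline. They were extracted with cold 10% trichloroacetic acid, neutralized with 0.5 M tri-n-octylamine in freon, and analyzed by HPLC. Levels are in nmol/g and expressed as % of saline control. Significance was set at p < 0.05.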

K562 [2] = test: Compound was tested for its effect on UDP ribonucleotide levels of K562 cell at 50 uM concentration; assay type: functional, Homo sapiens; how it was run: as §1
K562 [3] = test: Compound was tested for its effect on GDP ribonucleotide levels of K562 cell at 50u; assay type: functional, Homo sapiens; how it was run: as §1
K562 [4] = test: Compound was tested for its effect on UMP ribonucleotide levels of K562 cell at 100 uM concentration; assay type: functional, Homo sapiens; how it was run: as §1
[5] = IC90 ratio against bone marrow samples to HL-60; assay type: functional
How it was run: (§2)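 Antiproliferative assay scoring [125I]-5-iodo-2'-deoxyuridine incorporation into DNA after 72 h drug–cell contact. Run on normal human bone marrow from five donors and in three assays on HL-60. Ratio is antilog(mean log IC50 or IC90) on bone marrow over the same on HL-60. Range limits are antilog(mean log IC50 ± 2SD).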

Homo sapiens [6] = species on record: Homo sapiens; test: (§3) Inhibitory concentration range against human bone marrow; assay type: functional; how it was run: as §2
[7] = Ratio of IC50 against HL-60; assay type: functional; how it was run: as §2
Mus musculus [8] = test: Average weight change of mice from onset to termination of drug treatment at 25 mg/kg dose; assay type: functional
How it was run: (§4)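 Female BD2F1 mice (8 weeks, 20–22 g), eight per group, injected ip with 10^5 L1210 cells on day 0. From 24 h later, drug in 0.9% NaCl was given ip once daily for 9 days. Body weight change was averaged from onset to termination of treatment. Early deaths from toxicity were recorded.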

K562 [9] = test: Formation of NAD analogue by compound at 100 uM concentration against human myelogenous leukemia K562; assay type: functional
How it was run: (§5)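 K562 cells (1×10^7/10 mL) were labeled with 185 nM [2,8-3H]adenosine for 1 h at 37 °C, then given saline or analogue for 2 h. Cells were pelleted, washed with PBS and extracted in cold 10% trichloroacetic acid. Extracts were neutralized with 0.5 M tri-n-octylamine in freon and run on SAX HPLC with ammonium phosphate buffer. Results are pmol NAD analogue per 10^9 cells.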

K562 [10] = test: Compound was tested for its effect on CDP ribonucleotide levels of K562 cell at 50 uM concentration; assay type: functional, Homo sapiens; how it was run: as §1
K562 [11] = test: Compound was tested for its effect on GDP ribonucleotide levels of K562 cell at 100 uM concentration; assay type: functional, Homo sapiens; how it was run: as §1
Homo sapiens [12] = species on record: Homo sapiens; test: as §3; assay type: functional, organism-based; how it was run: as §2
HL-60 [13] = test: Inhibitory concentration against HL-60 human promyelocytic leukemia; assay type: functional, cell-based
How it was run: (§6)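 Cells in log phase plated with a range of drug concentrations (B16 5×10^3 cells/well; P388, L1210, LLC 10^4 cells/well; HL-60, K562, LoVo 2.5×10^5 cells/well). Growth read by modified MTT after 72 h drug contact at 37 °C. IC50 taken as the concentration reducing optical absorption by 50%, from Chou regression analysis. Maximum concentration tested 200 μM.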

K562 [14] = test: Compound was tested for its effect on IMP ribonucleotide levels of K562 cell at 50 uM concentration; assay type: functional, Homo sapiens; how it was run: as §1
K562 [15] = test: Inhibitory concentration against K562 human myelogenous leukemia cell line; assay type: functional, cell-based; how it was run: as §6
LoVo [16] = test: Inhibitory concentration against LoVo human colon adenocarcinoma cell lines; assay type: functional, cell-based; how it was run: as §6
K562 [17] = test: Formation of NAD analogue by compound at 50 uM concentration against human myelogenous leukemia K562; assay type: functional; how it was run: as §5
K562 [18] = test: Compound was tested for its effect on AMP ribonucleotide levels of K562 cell at 50 uM concentration; assay type: functional, Homo sapiens; how it was run: as §1
K562 [19] = test: Compound was tested for its effect on CTP ribonucleotide levels of K562 cell at 50 uM concentration; assay type: functional, Homo sapiens; how it was run: as §1
L1210 [20] = test: Inhibitory concentration against L1210 murine lymphocytic leukemia; assay type: functional, cell-based; details: Mus musculus; how it was run: as §6
K562 [21] = test: Compound was tested for its effect on CTP ribonucleotide levels of K562 cell at 100 uM concentration; assay type: functional, Homo sapiens; how it was run: as §1
K562 [22] = test: Compound was tested for its effect on GMP ribonucleotide levels of K562 cell at 50 uM concentration; assay type: functional, Homo sapiens; how it was run: as §1
K562 [23] = test: Compound was tested for its effect on UMP ribonucleotide levels of K562 cell at 50 uM concentration; assay type: functional, Homo sapiens; how it was run: as §1
K562 [24] = test: Compound was tested for its effect on NAD ribonucleotide levels of K562 cell at 50 uM concentration; assay type: functional, Homo sapiens; how it was run: as §1
Mus musculus [25] = test: Average weight change of mice from onset to termination of drug treatment at 400 mg/kg dose; assay type: functional; how it was run: as §4
K562 [26] = test: Compound was tested for its effect on GMP ribonucleotide levels of K562 cell at 100 uM concentration; assay type: functional, Homo sapiens; how it was run: as §1
K562 [27] = test: Compound was tested for its effect on UDP ribonucleotide levels of K562 cell at 100 uM concentration; assay type: functional, Homo sapiens; how it was run: as §1
K562 [28] = test: Compound was tested for its effect on IMP ribonucleotide levels of K562 cell at 100 uM concentration; assay type: functional, Homo sapiens; how it was run: as §1
[29] = test system: Lewis lung carcinoma cell line; test: Inhibitory concentration against LLC Lewis lung carcinoma; assay type: functional, cell-based; details: Mus musculus; how it was run: as §6
K562 [30] = test: Compound was tested for its effect on NAD ribonucleotide levels of K562 cell at 100 uM concentration; assay type: functional, Homo sapiens; how it was run: as §1
K562 [31] = test: Compound was tested for its effect on ADP ribonucleotide levels of K562 cell at 50 uM concentration; assay type: functional, Homo sapiens; how it was run: as §1
K562 [32] = test: Compound was tested for its effect on CDP ribonucleotide levels of K562 cell at 100 uM concentration; assay type: functional, Homo sapiens; how it was run: as §1
Mus musculus [33] = test: Compound was tested for ratio of survival time of treated to control mice x100 at 25 mg/kg dose; assay type: functional
How it was run: (§7)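 Female BD2F1 mice (8 weeks old, 20–22 g), eight per group, injected ip with 10^5 L1210 leukemia cells on day 0. Starting 24 h later, drug dissolved in 0.9% NaCl given ip once daily for 9 consecutive days. % T/C = survival time of treated/control mice × 100. Body weight change tracked from start to end of treatment.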

K562 [34] = test: Compound was tested for its effect on UTP ribonucleotide levels of K562 cell at 50 uM concentration; assay type: functional, Homo sapiens; how it was run: as §1
HL-60 [35] = test: (§8) Inhibitory concentration range against human HL-60 cell line; assay type: functional, cell-based; how it was run: as §2
K562 [36] = test: compound was tested for its effect on IMPDH activity against K562 cells at 50 uM concentration; assay type: functional, Homo sapiens
How it was run: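 K562 cells (1×10^6/mL, log phase) exposed 2 h at 37 °C to 10, 50 or 100 μM drug, or to saline. Cells washed and lysed in Tris-HCl pH 7.4/NaCl/MgCl2/NP-40/aprotinin, and the 13000g supernatant used as enzyme. Enzyme incubated 30 min at 37 °C with 286 μM [2,8-3H]IMP and 1 mM NAD. Tritium release counted; activity in nmol XMP/h/mg protein, as % of saline control.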

K562 [37] = test: Compound was tested for its effect on IMPDH activity against K562 cells at 50 uM concentration; assay type: functional, Homo sapiens
How it was run: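 Log-phase K562 cells (1×10^6/mL) were exposed to saline or agent for 2 h at 37 °C, washed and lysed (Tris-HCl pH 7.4, NaCl, MgCl2, 0.5% NP-40, aprotinin). The cleared supernatant was incubated 30 min at 37 °C with 286 μM [2,8-3H]IMP and 1 mM NAD. Tritium release was counted by scintillation. Activity is nmol XMP/h/mg protein, also given as % of control.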

K562 [38] = test: Compound was tested for its effect on ATP ribonucleotide levels of K562 cell at 100 uM concentration; assay type: functional, Homo sapiens; how it was run: as §1
K562 [39] = test: Compound was tested for its effect on AMP ribonucleotide levels of K562 cell at 100 uM concentration; assay type: functional, Homo sapiens; how it was run: as §1
K562 [40] = test: Compound was tested for its effect on GTP ribonucleotide levels of K562 cell at 50 uM concentration; assay type: functional, Homo sapiens; how it was run: as §1
K562 [41] = test: Compound was tested for its effect on UTP ribonucleotide levels of K562 cell at 100 uM concentration; assay type: functional, Homo sapiens; how it was run: as §1
[42] = IC50 ratio against bone marrow samples to HL-60; assay type: functional; how it was run: as §2
K562 [43] = test: Compound was tested for its effect on ATP ribonucleotide levels of K562 cell at 50 uM concentration; assay type: functional, Homo sapiens; how it was run: as §1
P388 [44] = test: Inhibitory concentration against P388 murine lymphocytic leukemia cell lines; assay type: functional, cell-based; details: Mus musculus; how it was run: as §6
K562 [45] = test: Compound was tested for its effect on GTP ribonucleotide levels of K562 cell at 100 uM concentration; assay type: functional, Homo sapiens; how it was run: as §1
Mus musculus [46] = test: Compound was tested for ratio of survival time of treated to control mice x100 at 400 mg/kg dose; assay type: functional; how it was run: as §7
HL-60 [47] = test: as §8; assay type: functional; how it was run: as §2
HL-60 [48] = test: Inhibitory concentration against HL-60 human promyelocytic leukemia cell lines; inactive until a maximum tested concentration of 200 uM; assay type: functional, cell-based; how it was run: as §6
LoVo [49] = test: Inhibitory concentration against LoVo human colon adenocarcinoma cell lines; Inactive until a maximum tested concentration of 200 uM; assay type: functional, cell-based; how it was run: as §6
B16 = test: Inhibitory concentration against B16 melanoma cell lines; Inactive until a maximum tested concentration of 200 uM; assay type: functional, cell-based, Mus musculus; how it was run: as §6
[50] = test system: Lewis lung carcinoma cell line; test: Inhibitory concentration against LLC Lewis lung carcinoma cell lines; Inactive until a maximum tested concentration of 200 uM; assay type: functional, cell-based, Mus musculus; how it was run: as §6
P388 [51] = test: Inhibitory concentration against P388 murine lymphocytic leukemia cell lines; Inactive until a maximum tested concentration of 200 uM; assay type: functional, cell-based, Mus musculus; how it was run: as §6
L1210 [52] = test: Inhibitory concentration against L1210 murine lymphocytic leukemia cell lines; inactive until a maximum tested concentration of 200 uM; assay type: functional, cell-based, Mus musculus; how it was run: as §6
K562 [53] = test: Inhibitory concentration determined against K562 human myelogenous leukemia cell lines; inactive until a maximum tested concentration of 200 uM; assay type: functional, cell-based; how it was run: as §6

## NC(=O)c1csc([C@@H]2O[C@H](CO)[C@@H](O)[C@H]2O)n1 [TIAZOFURIN]
K562 [1]
  Control: 99%
K562 [2]
  Control: 120%
K562 [3]
  Control: 82%
K562 [4]
  Control: 96%
[5]
  Ratio: >6
Homo sapiens [6]
  IC90: >128 µM
[7]
  Ratio: 1.9
Mus musculus [8]
  Change: -4.3%
K562 [9]
  Formation: 310 pmol/10^9 cells
K562 [10]
  Control: 104%
K562 [11]
  Control: 63%
Homo sapiens [12]
  IC50: 10.4 µM
HL-60 [13]
  IC50: 8.7 µM
K562 [14]
  Control: 544%
K562 [15]
  IC50: 4.5 µM
LoVo [16]
  IC50: > 128 µM
K562 [17]
  Formation: 186 pmol/10^9 cells
K562 [18]
  Control: 100%
K562 [19]
  Control: 92%
L1210 [20]
  IC50: 7.4 µM
K562 [21]
  Control: 32%
K562 [22]
  Control: 62%
K562 [23]
  Control: 113%
K562 [24]
  Control: 98%
Mus musculus [25]
  Change: -13.1%
K562 [26]
  Control: 55%
K562 [27]
  Control: 116%
K562 [28]
  Control: 578%
[29]
  IC50: 1.5 µM
K562 [30]
  Control: 84%
K562 [31]
  Control: 103%
K562 [32]
  Control: 85%
Mus musculus [33]
  T/C: 177%
K562 [34]
  Control: 115%
HL-60 [35]
  IC50: 2.5 µM
K562 [36]
  Control: 37%
K562 [37]
  Activity: 1.82
K562 [38]
  Control: 91%
K562 [39]
  Control: 103%
K562 [40]
  Control: 64%
K562 [41]
  Control: 90%
[42]
  Ratio: 7.3
K562 [43]
  Control: 101%
P388 [44]
  IC50: 2.2 µM
K562 [45]
  Control: 54%
Mus musculus [46]
  T/C: 260%
HL-60 [47]
  IC90: 7.6 µM

## NC(=O)c1coc([C@@H]2O[C@H](CO)[C@@H](O)[C@H]2O)c1
HL-60 [48]
  IC50: Not Active
LoVo [49]
  IC50: Not Active
K562 [9]
  Formation: 124 pmol/10^9 cells
B16
  IC50: Not Active
K562 [17]
  Formation: 49.4 pmol/10^9 cells
[50]
  IC50: Not Active
P388 [51]
  IC50: Not Active
L1210 [52]
  IC50: Not Active
K562 [53]
  IC50: Not Active
